# Measured values of several laboratories.
# Lines come from different studies, so protocols differ.
# Target: Mitogen-activated protein kinase kinase kinase 20 (MAP3K20, Homo sapiens, UniProt Q9NYL2)
SMILES,test,conditions,quantity,result
CC(=O)N1CCC(c2ccc(C(=O)NC(=N)N)cc2C(F)(F)F)CC1,"cell-free assay, competition with immobilised ligand",1 µM,remaining binding,100%
O=C(Nc1cnn(-c2csc(C(=O)NC3COC3)c2)c1)Nc1ccccc1Cl,"enzyme activity, inhibitor",5 µM,remaining activity,101%
CC(C)(O)[C@H]1CC[C@H](Nc2ccc3ncc(-c4cccc(C(F)(F)F)c4)n3n2)CC1,"enzyme activity, inhibitor",1 µM,remaining activity,75.7%
CC1=C(C#N)C(c2ccc3c(c2)c(NC(=O)c2ccccc2C)nn3C)C(C#N)=C(C)N1,"cell-free assay, competition with immobilised ligand",1 µM,remaining binding,100%
COc1cc(Cl)c(C(=O)N[C@@H](CN[C@H]2CC[C@@H](N)CC2)Cc2ccc(C#N)cc2)cc1-c1ccc(CN[C@H](C)c2ccc(C)cc2)o1,"enzyme activity, inhibitor",1 µM,remaining activity,97%
c1ccc(CNc2nc(N3CCOc4ccccc43)nc3c2CCCC3)cc1,"target engagement in cells, inhibitor, chemoproteomics",20 mM,inhibition,-6.3%
CC(=O)c1c(NS(C)(=O)=O)c2cc(-c3ccc(Cl)cc3)c(-c3ccc(Cl)cc3Cl)nc2n(C)c1=O,"cell-free assay, competition with immobilised ligand",1 µM,remaining binding,92%
Cn1c2c(Cl)c(Cl)ccc2c2cc[nH]c(=O)c21,"thermal stability, DSF",10 µM,ΔTm,-0.2 °C
CNC(=O)c1cc(Oc2ccc(NC(=O)Nc3ccc(Cl)c(C(F)(F)F)c3)cc2)ccn1,cell-free assay,0.5 µM,remaining signal,16.7%
Cc1nccc(COC(=O)N2C[C@@H]3[C@@H](CNC(=O)c4ccc5[nH]nnc5c4)[C@@H]3C2)n1,"cell-free assay, competition with immobilised ligand",1 µM,remaining binding,90%
Nc1ncnc2c1ncn2[C@@H]1O[C@H](COP(=O)(O)OP(=O)(O)OP(=O)(O)O)[C@@H](O)[C@H]1O,"enzyme activity, substrate, mass spectrometry",,Km,140 µM
Cn1c2c(c3ccc(Cl)c(Cl)c31)C(C#N)C1(CCCC1)NC2=O (centres unmarked),"thermal stability, DSF",10 µM,ΔTm,-0.1 °C
O=C1Nc2ccc(Cl)cc2C1=Cc1cc(Cl)c(O)c(Cl)c1,cell-free assay,0.5 µM,remaining signal,77.4%
CC(C)(C)c1nc2c(s1)c1nc(N)ncc1c1ccc(NS(=O)(=O)c3c(F)cccc3F)c(F)c12,"enzyme activity, inhibitor, radiometric",1 µM,remaining activity,103%
CO[C@H]1CC[C@H](CNc2ccc(S(=O)(=O)NC(=O)c3ccc(N4CCN(CC5=C(c6ccc(Cl)cc6)CC(C)(C)CC5)CC4)cc3Oc3cnc4[nH]ccc4c3)cc2[N+](=O)[O-])CC1,"cell-free assay, competition with immobilised ligand",1 µM,remaining binding,100%
Cc1sc(C(=O)NC2COC2)cc1-n1cc(NC(=O)Nc2c(F)cccc2Cl)cn1,"enzyme activity, inhibitor",10 µM,remaining activity,89.9%
CNC(=O)c1cc2c(Oc3ccc(NC(=O)C4(C(=O)Nc5ccc(F)cc5)CC4)cc3)ccnc2cc1OC,"enzyme activity, inhibitor, radiometric",1 µM,inhibition,82%
COc1cccc2c(NCc3ccccc3)nc(-n3c(N)nc4ccccc43)nc12,"target engagement in cells, inhibitor, chemoproteomics",20 mM,inhibition,-3.3%
CCN1CCC2(CC1)NC(=O)c1c(c3ccc(Cl)c(Cl)c3n1C)C2C#N (racemic),"thermal stability, DSF",10 µM,ΔTm,-0.3 °C
Cc1c(C(=O)O)cc(-c2ccc(C3CCNCC3)cc2)c2ccc(-c3ccc(C(F)(F)F)cc3)cc12,"binding, competition with immobilised ligand",1 µM,remaining binding,100%
CCC1(CC)NC(=O)c2c(c3ccc(Cl)c(Cl)c3n2C)C1C#N (centres unmarked),"thermal stability, DSF",10 µM,ΔTm,0 °C
COc1cc2c(N3CCN(C(=O)Nc4ccc(OC(C)C)cc4)CC3)ncnc2cc1OCCCN1CCCCC1,cell-free assay,0.5 µM,remaining signal,99.7%
N#CC1c2c([nH]c3c(Cl)c(Cl)ccc23)C(=O)NC12CCCCC2 (racemic),"thermal stability, DSF",10 µM,ΔTm,-0.3 °C
CNC(=O)c1ccc(Nc2ncc(C(F)(F)F)c(NCc3nccnc3N(C)S(C)(=O)=O)n2)cc1,"cell-free assay, competition with immobilised ligand",0.1 µM,remaining binding,100%
COc1cc2nccc(Oc3ccc(NC(=O)c4c5n(n(-c6ccc(F)cc6)c4=O)CCCC5)cc3)c2cc1OC,"enzyme activity, inhibitor",0.1 µM,inhibition,-4%
Cn1c2c(Cl)c(Cl)ccc2c2cn[nH]c(=O)c21,"thermal stability, DSF",10 µM,ΔTm,0.4 °C
